Experiments:
Assay type in all cases: functional
[1] = test system: Mycobacterium tuberculosis; assay: Antitubercular activity against Mycobacterium tuberculosis H37Rv T3 nitroreductase mutant
Procedure, shortened: (§1)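 Broth dilution MIC99 against Mtb H37Rv (ATCC 27294) and its H37Rv mutants under aerobic conditions. Compound stocks were made in DMSO at 20 mM.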

[2] = test system: Mycobacterium tuberculosis; assay: Antitubercular activity against Mycobacterium tuberculosis H37Rv 5A1 nitroreductase mutant; procedure, shortened: as §1
[3] = test system: Mycobacterium tuberculosis; assay: Antitubercular activity against Mycobacterium tuberculosis H37Rv T2 nitroreductase mutant; procedure, shortened: as §1

Measured: MIC

C[C@@H]1Oc2nc([N+](=O)[O-])cn2C[C@@H]1OCc1ccc(OC(F)(F)F)cc1
>100 µM: all assays above

O=[N+]([O-])c1cn2c(n1)OC[C@@H](OCc1ccc(OC(F)(F)F)cc1)C2 [PRETOMANID]
>100 µM: all assays above

C[C@H]1Oc2nc([N+](=O)[O-])cn2C[C@@H]1OCc1ccc(OC(F)(F)F)cc1
>100 µM: all assays above
